Screens (PubChem BioAssay)
V-ATPase pHluor: alters yeast V-ATPase proton transport | S. cerevisiae, pHLuorin cytosolic pH fluorescence | response, % at 10 µM | AID 504577 | 350,000 compounds, 0.37% hits; in the data active = response mostly above about 7.3%, no sharp cut-off; inactive = mostly below about 5.4%; note: actives read high
HIF act: HIF pathway transcriptional activation | U2OS HRE-luciferase reporter, luminescence; normalized: DMSO 0%, desferrioxamine 100% | activation, % at 7.5 µM (by protocol) | 300,000 compounds, 0.32% hits;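 active = mean activation of at least 10% of the iron chelator positive control signal, with at least half of replicates also reaching 10%; inconclusive = mean and replicate majority disagree about reaching 10%; inactive = mean and most replicates under 10%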
AI-2 QS modul: modulates the Vibrio harveyi AI-2 quorum sensing system | Vibrio harveyi JMH597 AI-2 luminescence/OD600 ratio, 9 h; stronger effect = lower value; strain lacks LuxN and CqsS sensors; 0 = neutral-control median | activity change, % at 7.5 µM | 300,000 compounds, 0.4% hits; in the data active = activity change below about -75%, passing the limit was not always enough; inconclusive = no clear call, values can overlap the other calls;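 note: luminescence divided by OD600 gain over 9 h not by final OD600 alone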
T cruzi repl: blocks replication of Trypanosoma cruzi | T. cruzi beta-gal in NIH3T3, luminescence, 90 h | inhibition, % (test concentration not listed) | 300,000 compounds, 1.4% hits;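 active = mean inhibition across valid replicates above about 55%, limit read from the data; inconclusive = mean below that limit but half or more replicates reach it; inactive = mean below it, under half of replicates reach it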;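 note: signal also drops with host cell toxicity which is not excluded here; 0% = plate median of DMSO wells and 100% = zero luminescence signal; higher percent means less beta-gal luminescence so fewer parasites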
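System: mouse NIH/3T3 fibroblasts infected with β-gal-expressing T. cruzi Tulahuen C4 / Input: NIH/3T3 cells, 5,000 per well / Buffer or medium: Low-serum DMEM with 2% FBS / Probe or stimulus: 5000 reporter trypomastigotes per well / Schedule: ≥90 h infection period, 3 h prior cell attachment / Measured by: GalScreen luminescence, 60 min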
Yeast superoxide: yeast age-related superoxide inhibition as caloric restriction mimetic; superoxide response (% of plate mean), % at 10 µM; 330,000 compounds, 0.18% hits; S. cerevisiae aged cells, superoxide DHE fluorescence; stronger effect = lower value;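 active = superoxide response under a set limit, about three screen SD below normal, cut at about 65% in these data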;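 note: yeast aged for seven days with compound at 30 °C before DHE staining; 100% = average MFI of all compound-treated wells on the plate with controls excluded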
CendR NRP1 mod: NRP-1/CendR interaction modulation | FAM-RPARPAR peptide binding to NRP-1, fluorescence polarization | inhibition, % at 25 µM | 360,000 compounds, 0.85% hits | AID 602438;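 active = inhibition or corrected inhibition above about 18%, plus a signal ratio from 0.5 to 1.5, limit read from the data, passing the limit was not always enough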
Target sequence (O14786 whole entry, looked up): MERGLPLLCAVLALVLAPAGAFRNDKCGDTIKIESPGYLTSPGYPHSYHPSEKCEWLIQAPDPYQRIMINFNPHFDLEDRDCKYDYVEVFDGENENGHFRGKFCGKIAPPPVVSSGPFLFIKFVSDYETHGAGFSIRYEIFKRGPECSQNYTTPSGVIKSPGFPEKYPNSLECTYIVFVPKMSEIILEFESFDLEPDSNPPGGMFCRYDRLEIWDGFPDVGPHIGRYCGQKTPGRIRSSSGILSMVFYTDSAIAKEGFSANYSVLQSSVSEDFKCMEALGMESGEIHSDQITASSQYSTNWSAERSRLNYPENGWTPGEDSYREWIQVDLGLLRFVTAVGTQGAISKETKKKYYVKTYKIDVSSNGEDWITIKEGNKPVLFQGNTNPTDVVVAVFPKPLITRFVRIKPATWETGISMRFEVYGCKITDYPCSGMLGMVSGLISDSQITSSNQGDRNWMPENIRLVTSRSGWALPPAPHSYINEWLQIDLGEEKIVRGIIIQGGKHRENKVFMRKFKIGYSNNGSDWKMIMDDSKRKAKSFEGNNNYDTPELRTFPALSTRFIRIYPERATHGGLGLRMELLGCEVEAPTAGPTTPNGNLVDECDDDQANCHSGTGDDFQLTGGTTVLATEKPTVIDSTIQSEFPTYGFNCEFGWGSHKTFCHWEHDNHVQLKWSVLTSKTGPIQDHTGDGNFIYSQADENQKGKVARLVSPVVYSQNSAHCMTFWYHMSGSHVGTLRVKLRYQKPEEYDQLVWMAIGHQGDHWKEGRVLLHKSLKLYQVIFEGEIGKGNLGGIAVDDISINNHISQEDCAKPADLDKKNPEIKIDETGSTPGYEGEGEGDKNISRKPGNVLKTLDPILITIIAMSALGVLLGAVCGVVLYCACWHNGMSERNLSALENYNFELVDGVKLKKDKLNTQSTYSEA
JMH597 growth rt: retest: inhibitors of Vibrio harveyi JMH597 growth; shares compounds with AI-2 QS modul; OD600 absorbance, 9 h; lacks LuxN and CqsS sensors; growth inhibition, % at 7.5 µM; 750 compounds, 1% hits; AID 2726;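 active = every replicate shows growth inhibition above 50%; inconclusive = at least half, but not all, replicates pass that cutoff; inactive = fewer than half of replicates pass it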
BB721 lum counter: retest counter-screen: lowers luminescence of constitutive-QS Vibrio harveyi BB721; 750 compounds, 95% hits; 9 h; shares compounds with AI-2 QS modul; inhibition, % at 7.5 µM;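 active = inhibition above about 80% in every replicate, not just on average, limit read from the data; inconclusive = at least half of replicates past the limit, but not all; inactive = fewer than half of replicates past the limit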
BB721 growth: retest: blocks Vibrio harveyi BB721 growth | OD600 absorbance, 9 h | shares compounds with AI-2 QS modul | growth inhibition, % at 7.5 µM | 750 compounds, 3% hits;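 active = every replicate shows growth inhibition above 50%; inconclusive = at least half but not all replicates above 50% inhibition; inactive = under half of replicates above 50% inhibition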
AI-2 QS JMH597: Vibrio harveyi AI-2 signaling luminescence modulation – JMH597 strain, confirmation; shares compounds with AI-2 QS modul; Vibrio harveyi JMH597 AI-2 quorum sensing luminescence, 9 h; luxN and CqsS knockout, AI-2 only; inhibition, % at 7.5 µM; 750 compounds, 97% hits; AID 2736;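 active = every replicate shows more than 75% inhibition of signal versus neutral control wells; inconclusive = half to three quarters of replicates exceed 75% inhibition; inactive = fewer than half of replicates exceed 75% inhibition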
* = called active by the depositor; ? = inconclusive; . = no result given. Sampled rows, rich in hits. Any-hit rate of the full collection: about 3%.

SMILES | V-ATPase pHluor | HIF act | AI-2 QS modul | T cruzi repl | Yeast superoxide | CendR NRP1 mod | JMH597 growth rt | BB721 lum counter | BB721 growth | AI-2 QS JMH597
O=C(Cn1c(=O)c2c(ncn2Cc2ccccc2)n(Cc2ccccc2)c1=O)N1CCc2ccccc21 | -1 | 1 | 17 | 24 | 107 | -5 | . | . | . | .
CN(CC(=O)Nc1ccc(Cl)c(C(F)(F)F)c1)C(=O)c1cccs1 | 0 | 0 | -89* | -5 | 105 | -2 | 24 | 98* | 25 | 98*
Fc1ccc(CSc2nnc(-c3cccnc3)o2)cc1 | -3 | 2 | -93* | -5 | 100 | 8 | 19 | 98* | 5 | 99*
CC1CCCCN1CCn1cnc2c([nH]c3ccccc32)c1=O (centres undefined) | -2 | 1 | 9 | 2 | 86 | -9 | . | . | . | .
Nn1c(SCc2ccc(Br)cc2)nnc1-c1cccnc1 | 0 | 0 | -86* | -8 | 99 | -10 | 21 | 95* | 11 | 96*
CC(C)C(CCNC(=O)CN1C(=O)c2ccccc2C1=O)c1ccco1 (centres undefined) | 0 | 0 | -84* | -4 | 105 | -15 | 12 | 94* | 2 | 97*
Nc1oc2ccccc2c1C(=O)Cc1ccccc1O[C@@H]1O[C@H](CO)[C@@H](O)[C@H](O)[C@H]1O | -5 | 0 | 21 | -14 | 95 | -1 | . | . | . | .
COc1cc(NC(=O)Nc2cc(C)on2)cc(OC)c1OC | -1 | 0 | 14 | 5 | 105 | -1 | . | . | . | .
N#Cc1nc(-c2ccc(F)cc2)oc1NCc1ccccc1 | -1 | 1 | -96* | -5 | 96 | -14 | 20 | 95* | 15 | 97*
Cc1csc(=O)n1CCC(=O)OCC(=O)N(CC(C)C)c1c(N)n(Cc2ccccc2)c(=O)[nH]c1=O | 1 | -1 | 13 | -1 | 110 | -9 | . | . | . | .
O=C(CN1C(=O)NC2(CCOc3ccccc32)C1=O)Nc1cccc(Cl)c1 (centres undefined) | -2 | -1 | -93* | 3 | 120 | 2 | -5 | 96* | -8 | 98*
Cc1ccc(CSc2nnc(-c3ccccn3)n2N)cc1 | -1 | 2 | ? | -9 | 110 | 13 | 0 | 91* | -21 | 95*
COC(=O)c1cc(OC)c(OC)cc1NC(=O)c1ccc(Br)o1 | -2 | 0 | ? | -12 | 92 | 9 | -18 | -2 | -19 | 1
Nc1ccn(CC(=O)NCc2ccccc2)c(=O)n1 | -7 | . | . | . | 106 | 3 | . | . | . | .
CCCCSc1nnc(NC(=O)CCc2ccccc2)s1 | 1 | -4 | 5 | 14 | 91 | -4 | . | . | . | .
CC1CCC(C(C)C)C(OCC[N+](C)(C)C)C1 (centres undefined) | 2 | 1 | -8 | -10 | 105 | -1 | . | . | . | .
CC1(c2ccc(OC(F)F)cc2)NC(=O)N(CC(=O)Nc2ccc(Cl)cc2F)C1=O (centres undefined) | 6 | 1 | -94* | 17 | 114 | 16 | 5 | 96* | -7 | 96*
Oc1ccc(/C=N/Nc2ccnc3cc(Cl)ccc23)c(O)c1 | -5 | 2 | -3 | -21 | 105 | -14 | . | . | . | .
Cc1cc(C(=O)Nn2cnc3ccccc3c2=O)ccc1[N+](=O)[O-] | -2 | 0 | -86* | -42 | 97 | 1 | 24 | 95* | 11 | 97*
COc1ccc(-c2cc(COc3ccccc3)on2)cc1 | 2 | 5 | -89* | -28 | 109 | -3 | 13 | 97* | -17 | 98*
COc1ccccc1CNC(=O)c1ccc(S(=O)(=O)N(C)C)cc1 | -4 | 1 | -80* | -12 | 88 | -2 | -5 | 84* | 0 | 90*
Clc1ccc(CSc2nnc(-c3cccnc3)o2)cc1 | -1 | 1 | -93* | -2 | 107 | -10 | 27 | 98* | 22 | 99*
CCOC(=O)N1CCN(C(=O)CS(=O)(=O)Cc2nc(-c3cccc(OC)c3)oc2C)CC1 | 2 | 0 | 5 | -3 | 103 | 10 | . | . | . | .
CC(=O)Nc1ccc2c(c1)CCc1ccccc1-2 | -5 | 4 | 18 | -3 | 86 | 9 | . | . | . | .
Cc1ccc(C2(C)NC(=O)N(CC(=O)Nc3ccc4c(c3)OCO4)C2=O)cc1 (centres undefined) | 2 | 0 | -95* | 6 | 108 | -3 | 11 | 97* | 51 | 98*
SMILES | V-ATPase pHluor | HIF act | AI-2 QS modul | T cruzi repl | Yeast superoxide | CendR NRP1 mod | JMH597 growth rt | BB721 lum counter | BB721 growth | AI-2 QS JMH597
CN(C)S(=O)(=O)c1ccc(C(=O)Oc2ccccc2)cc1 | 3 | 0 | -80* | -13 | 111 | 0 | 11 | 91* | 39 | 93*
Cc1ccc(NC(=O)CN2C(=O)NC(C)(c3ccc(Cl)cc3)C2=O)cc1 (centres undefined) | 4 | 0 | -88* | 0 | 99 | 6 | 0 | 89* | 9 | 94*
C=CCn1c(CCNC(=O)c2ccc(Cl)c(Cl)c2)nnc1SCCOc1ccc(OC)cc1 | 1 | 0 | -84* | 5 | 87 | 26* | 61 | 90* | 37 | 94*
CCCCc1ccc(NC(=O)CSc2nc3ncccc3[nH]2)cc1 | 0 | . | -88* | 12 | 122 | 6 | 3 | 93* | 7 | 96*
Cc1ccc(O)c(NC(=O)CCC2CCCCC2)c1 | -2 | 3 | -84* | -11 | 105 | -1 | 17 | 93* | 17 | 95*
O=c1cc2oc3cc(O)c(O)cc3c(-c3ccccc3O)c-2cc1O | -3 | . | . | . | . | 35 | . | . | . | .
CC1(C)C2CCC(C2)C1(C)NC(=O)CN1CCCC1 (centres undefined) | 1 | 2 | 10 | 13 | 102 | 2 | . | . | . | .
Cc1noc(C)c1COC(=O)[C@@H](NC(=O)c1ccccc1Cl)C(C)C | 1 | 0 | 36 | 17 | 99 | -2 | . | . | . | .
CN(Cc1ccc(F)cc1)C(=O)c1sccc1-c1ccccc1 | -3 | 0 | 7 | -11 | 91 | 4 | . | . | . | .
CCCOC(=O)/C(=C\c1ccc([N+](=O)[O-])o1)NC(=O)c1ccccc1 | 2 | -1 | -30 | 51 | 102 | -13 | . | . | . | .
Cc1cccc(NC(=O)CN2C(=O)NC(C)(c3ccc4c(c3)OCO4)C2=O)c1 (centres undefined) | -4 | 0 | -87* | -11 | 90 | 3 | -5 | 88* | 4 | 92*
COc1cccc(Nc2nc3cc(OC)ccc3cc2C#N)c1 | 5 | 1 | 1 | -1 | 112 | -6 | . | . | . | .
